Measured values taken from ChEMBL document CHEMBL4732237, “Discovery of 4-alkoxy-2-aryl-6,7-dimethoxyquinolines as a new class of topoisomerase I inhibitors endowed with potent in vitro anticancer activity” (2021).

Key:
Type in all cases: functional
Settings in all cases: read-out: GI
[1] = tested on: HL-60(TB); assay: Growth inhibition of human HL-60(TB) cells at 10 uM incubated for 48 hrs by sulforhodamine B assay relative to control
Summary of the method: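 NCI-60 one-dose screen: same culture, 48 h drug exposure and SRB read-out. Reported as percent growth relative to no-drug control and to time-zero cell number; 0–100 means growth inhibition, below 0 means lethality.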

[2] = tested on: K562; assay: Growth inhibition of human K562 cells at 10 uM incubated for 48 hrs by sulforhodamine B assay relative to control
Summary of the method: (§1)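 NCI-60 single-dose screen. Cells were grown in RPMI 1640 with 5% FBS and 2 mM L-glutamine and plated 24 h before drug addition. Compound was added at one concentration in DMSO-derived medium and incubated for 48 h at 37 °C in 5% CO2. Read-out was SRB protein stain at 515 nm. Result is percent growth versus the no-drug control and the time-zero cell count; values below 0 indicate lethality.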

[3] = tested on: MOLT-4; assay: Growth inhibition of human MOLT-4 cells at 10 uM incubated for 48 hrs by sulforhodamine B assay relative to control
Summary of the method: (§2)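 NCI one-dose screen. Cells grown in RPMI 1640 with 5% FBS and 2 mM L-glutamine, plated and incubated 24 h at 37 °C, 5% CO2. DMSO-dissolved drug added, then 48 h further incubation. Adherent cells fixed with cold TCA, suspension cells fixed after settling. Stained with 0.4% SRB, absorbance read at 515 nm. Reported as percent growth relative to no-drug control and time-zero cell number.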

[4] = tested on: SR; assay: Growth inhibition of human SR cells at 10 uM incubated for 48 hrs by sulforhodamine B assay relative to control; summary of the method: as §2
[5] = tested on: EKVX; assay: Growth inhibition of human EKVX cells at 10 uM incubated for 48 hrs by sulforhodamine B assay relative to control; summary of the method: as §1
[6] = tested on: HOP-92; assay: Growth inhibition of human HOP-92 cells at 10 uM incubated for 48 hrs by sulforhodamine B assay relative to control; summary of the method: as §1
[7] = tested on: NCI-H226; assay: Growth inhibition of human NCI-H226 cells at 10 uM incubated for 48 hrs by sulforhodamine B assay relative to control; summary of the method: as §2
[8] = tested on: NCI-H23; assay: Growth inhibition of human NCI-H23 cells at 10 uM incubated for 48 hrs by sulforhodamine B assay relative to control; summary of the method: as §2
[9] = tested on: NCI-H322M; assay: Growth inhibition of human NCI-H322M cells at 10 uM incubated for 48 hrs by sulforhodamine B assay relative to control; summary of the method: as §2
[10] = tested on: NCI-H460; assay: Growth inhibition of human NCI-H460 cells at 10 uM incubated for 48 hrs by sulforhodamine B assay relative to control; summary of the method: as §2
[11] = tested on: COLO 205; assay: Growth inhibition of human COLO 205 cells at 10 uM incubated for 48 hrs by sulforhodamine B assay relative to control; summary of the method: as §1
[12] = tested on: SW-620; assay: Growth inhibition of human SW-620 cells at 10 uM incubated for 48 hrs by sulforhodamine B assay relative to control
Summary of the method: (§3)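 NCI one-dose screen across a 59-line panel. Cells were grown in RPMI 1640 with 5% FBS and 2 mM L-glutamine, plated and pre-incubated 24 h, then exposed to drug for 48 h at 37 °C, 5% CO2. Adherent cells were fixed with cold TCA (10% final), stained with 0.4% SRB in 1% acetic acid and read at 515 nm. Result is percent growth relative to no-drug control and time-zero cell count.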

[13] = tested on: SF-268; assay: Growth inhibition of human SF-268 cells at 10 uM incubated for 48 hrs by sulforhodamine B assay relative to control; summary of the method: as §2
[14] = tested on: SF-295; assay: Growth inhibition of human SF-295 cells at 10 uM incubated for 48 hrs by sulforhodamine B assay relative to control; summary of the method: as §2
[15] = tested on: SNB-19; assay: Growth inhibition of human SNB-19 cells at 10 uM incubated for 48 hrs by sulforhodamine B assay relative to control; summary of the method: as §2
[16] = tested on: SNB-75; assay: Growth inhibition of human SNB-75 cells at 10 uM incubated for 48 hrs by sulforhodamine B assay relative to control; summary of the method: as §2
[17] = tested on: U-251; assay: Growth inhibition of human U-251 cells at 10 uM incubated for 48 hrs by sulforhodamine B assay relative to control; summary of the method: as §3
[18] = tested on: LOX IMVI; assay: Growth inhibition of human LOX IMVI cells at 10 uM incubated for 48 hrs by sulforhodamine B assay relative to control; summary of the method: as §1
[19] = tested on: Malme-3M; assay: Growth inhibition of human Malme-3M cells at 10 uM incubated for 48 hrs by sulforhodamine B assay relative to control; summary of the method: as §2
[20] = tested on: M14; assay: Growth inhibition of human M14 cells at 10 uM incubated for 48 hrs by sulforhodamine B assay relative to control; summary of the method: as §1
[21] = tested on: MDA-MB-435; assay: Growth inhibition of human MDA-MB-435 cells at 10 uM incubated for 48 hrs by sulforhodamine B assay relative to control; summary of the method: as §1
[22] = tested on: SK-MEL-2; assay: Growth inhibition of human SK-MEL-2 cells at 10 uM incubated for 48 hrs by sulforhodamine B assay relative to control; summary of the method: as §2
[23] = tested on: UACC-62; assay: Growth inhibition of human UACC-62 cells at 10 uM incubated for 48 hrs by sulforhodamine B assay relative to control; summary of the method: as §3
[24] = tested on: IGROV-1; assay: Growth inhibition of human IGROV-1 cells at 10 uM incubated for 48 hrs by sulforhodamine B assay relative to control; summary of the method: as §1
[25] = tested on: OVCAR-3; assay: Growth inhibition of human OVCAR-3 cells at 10 uM incubated for 48 hrs by sulforhodamine B assay relative to control; summary of the method: as §2
[26] = tested on: OVCAR-4; assay: Growth inhibition of human OVCAR-4 cells at 10 uM incubated for 48 hrs by sulforhodamine B assay relative to control; summary of the method: as §2
[27] = tested on: OVCAR-5; assay: Growth inhibition of human OVCAR-5 cells at 10 uM incubated for 48 hrs by sulforhodamine B assay relative to control; summary of the method: as §2
[28] = tested on: OVCAR-8; assay: Growth inhibition of human OVCAR-8 cells at 10 uM incubated for 48 hrs by sulforhodamine B assay relative to control; summary of the method: as §2
[29] = tested on: NCI/ADR-RES; assay: Growth inhibition of human NCI/ADR-RES cells at 10 uM incubated for 48 hrs by sulforhodamine B assay relative to control; summary of the method: as §2
[30] = tested on: UO-31; assay: Growth inhibition of human UO-31 cells at 10 uM incubated for 48 hrs by sulforhodamine B assay relative to control; summary of the method: as §3
[31] = tested on: PC-3; assay: Growth inhibition of human PC-3 cells at 10 uM incubated for 48 hrs by sulforhodamine B assay relative to control; summary of the method: as §2
[32] = tested on: MCF7; assay: Growth inhibition of human MCF7 cells at 10 uM incubated for 48 hrs by sulforhodamine B assay relative to control; summary of the method: as §1
[33] = tested on: MDA-MB-231; assay: Growth inhibition of human MDA-MB-231 cells at 10 uM incubated for 48 hrs by sulforhodamine B assay relative to control; summary of the method: as §1
[34] = tested on: Hs-578T; assay: Growth inhibition of human HS-578T cells at 10 uM incubated for 48 hrs by sulforhodamine B assay relative to control; summary of the method: as §1
[35] = tested on: BT-549; assay: Growth inhibition of human BT-549 cells at 10 uM incubated for 48 hrs by sulforhodamine B assay relative to control; summary of the method: as §1
[36] = tested on: MDA-MB-468; assay: Growth inhibition of human MDA-MB-468 cells at 10 uM incubated for 48 hrs by sulforhodamine B assay relative to control; summary of the method: as §1

Measured: inhibition of growth at 10 µM

COc1cc2nc(-c3ccc(Cl)cc3)cc(OCCN3CCC(O)CC3)c2cc1OC
3%: all assays above
